According to publication PMC5108244 (ACS Infectious Diseases, 2016):

What was measured:
[1] = tested on: T. brucei rhodesiense STIB900 strain; test: Early-stage T. brucei infection model in mice; assay type: in vivo
How it was run: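 Female Swiss Webster mice (6–8 weeks, n = 4/group) infected ip on day 0 with 1 × 10^4 fresh-culture bloodstream-form parasites diluted in IMDM. Oral dosing twice daily, days 2–5 (eight doses), in 5% DMSO, 7% EtOH, 3% Tween-80 in saline; vehicle group in parallel; benzoxaborole reference as positive control. Parasitemia checked microscopically in tail blood through day 60.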

[2] = tested on: T. brucei brucei TREU667 strain; test: Late-stage T. brucei infection model in mice; assay type: in vivo; conditions: mice n = 5, orally 25 mg/kg qd for 10 days, monitored 90 days
How it was run: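 Female Swiss Webster mice (6–8 weeks, n = 5/group) infected ip on day 0 with 1 × 10^4 donor-mouse parasites in IMDM. From day 7, oral dosing for 10 days in DMSO/EtOH/Tween-80/saline: test compound 50 mg/kg bid, benzoxaborole control 25 mg/kg qd, vehicle bid. Diminazene control: single ip dose of 10 mg/kg on day 7. Tail blood checked microscopically at least twice weekly to day 30, then weekly to day 90. Parasitemic mice euthanized.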

What does the source list for `CC1(C)OB(O)c2cc(NC(=O)c3ccc(F)cc3C(F)(F)F)ccc21` [compound 14, 4-fluoro-N-(1-hydroxy-3,3-dimethyl-2,1-benzoxaborol-6-yl)-2-(trifluoromethyl)benzamide]?
cures as of day 60 ([1]; mice n = 4, 1 mg/kg po bid for 4 days): 0/4; cures as of day 60 ([1]; mice n = 4, 5 mg/kg po bid for 4 days): 1/4; cures as of day 60 ([1]; mice n = 4, 10 mg/kg po bid for 4 days): 4/4; mice free of infection at the end of the experiment [2]: all survived and were free of infection
